Laboratory results as given in ChEMBL document CHEMBL3580633, “Benzoxaborole antimalarial agents. Part 4. Discovery of potent 6-(2-(alkoxycarbonyl)pyrazinyl-5-oxy)-1,3-dihydro-1-hydroxy-2,1-benzoxaboroles” (J Med Chem, 2015).

Legend:
Plasmodium falciparum [1] = assay: Antimalarial activity against chloroquine-resistant Plasmodium falciparum W2 cultured in human erythrocytes assessed as inhibition of parasite growth at 5 uM incubated for 48 hrs by YOYO-1 staining based flow cytometry; type: functional; conditions: W2, 48 h
In short: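 W2 P. falciparum grown in human erythrocytes in RPMI-1640 with 10% human serum or 0.5% Albumax, under 3% O2/5% CO2/92% N2. Sorbitol-synchronised rings at 2% hematocrit, 1% parasitemia, exposed to one concentration for 48 h. Cells fixed in 2% formaldehyde, stained with YOYO-1, and parasites per erythrocyte counted by flow cytometry. Value given as percent inhibition versus untreated control.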

Plasmodium falciparum [2] = assay: Antimalarial activity against chloroquine-resistant Plasmodium falciparum W2 cultured in human erythrocytes assessed as inhibition of parasite growth incubated for 48 hrs by YOYO-1 staining based flow cytometry; type: functional, organism-based; conditions: W2, 48 h
Plasmodium falciparum [3] = assay: Antimalarial activity against chloroquine-sensitive Plasmodium falciparum 3D7 cultured in human erythrocytes incubated for 48 hrs by [3H]-hypoxanthine incorporation assay; type: functional, organism-based
In short: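 3D7 parasites in human erythrocytes, RPMI-1640 with 0.5% Albumax II, […], 37 °C, 5% O2/5% CO2. Asynchronous cultures (0.5% parasitemia, 2% hematocrit) given 3-fold serial dilutions for 24 h. [3H]hypoxanthine then added for a further 24 h, and incorporation counted by scintillation. Normalised to drug-free infected cells. IC50 from at least three independent experiments.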

Jurkat = assay: Cytotoxicity against human Jurkat cells incubated for 72 hrs by MTT assay; type: cell-based
Plasmodium berghei [4] = assay: Antiplasmodial activity against Plasmodium berghei infected in Swiss Webster mouse assessed as mouse survival at 30 mg/kg, po dosed once daily for 4 consecutive days beginning 1 hr after initial infection and measured on day 12 post infection by Giemsa staining method; type: functional
In short: (§1)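 Female Swiss Webster mice (about 20 g) were infected ip with 6 × 10^6 P. berghei-infected erythrocytes from a donor mouse. They were dosed by oral gavage once daily for 4 days, starting 1 h post-infection, in PEG 300/propylene glycol/water (55/25/20 by weight). Parasitemia was read daily on Giemsa smears from day 4, and mice were euthanized above 50% parasitemia. Percent survival was tracked to 21 days.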

Plasmodium berghei [5] = assay: Antiplasmodial activity against Plasmodium berghei infected in Swiss Webster mouse assessed as mouse survival at 30 mg/kg, po dosed once daily for 4 consecutive days beginning 1 hr after initial infection and measured on day 13 post infection by Giemsa staining method; type: functional; in short: as §1
Plasmodium berghei [6] = assay: Antiplasmodial activity against Plasmodium berghei infected in Swiss Webster mouse assessed as mouse survival at 30 mg/kg, po dosed once daily for 4 consecutive days beginning 1 hr after initial infection and measured on day 14 post infection by Giemsa staining method; type: functional; in short: as §1
Plasmodium berghei [7] = assay: Antiplasmodial activity against Plasmodium berghei infected in Swiss Webster mouse assessed as mouse survival at 30 mg/kg, po dosed once daily for 4 consecutive days beginning 1 hr after initial infection and measured on day 15 post infection by Giemsa staining method; type: functional; in short: as §1
Plasmodium berghei [8] = assay: Antiplasmodial activity against Plasmodium berghei infected in Swiss Webster mouse assessed as mouse survival at 30 mg/kg, po dosed once daily for 4 consecutive days beginning 1 hr after initial infection and measured on day 16 to 19 post infection by Giemsa staining method; type: functional; in short: as §1
Plasmodium berghei [9] = assay: Antiplasmodial activity against Plasmodium berghei infected in Swiss Webster mouse assessed as mouse survival at 30 mg/kg, po dosed once daily for 4 consecutive days beginning 1 hr after initial infection and measured on day 20 post infection by Giemsa staining method; type: functional; in short: as §1
Plasmodium berghei [10] = assay: Antiplasmodial activity against Plasmodium berghei infected in Swiss Webster mouse assessed as mouse survival at 30 mg/kg, po dosed once daily for 4 consecutive days beginning 1 hr after initial infection and measured on day 18 post infection by Giemsa staining method; type: functional; in short: as §1
Plasmodium berghei [11] = assay: Antiplasmodial activity against Plasmodium berghei infected in Swiss Webster mouse assessed as mouse survival at 30 mg/kg, po dosed once daily for 4 consecutive days beginning 1 hr after initial infection and measured on day 4 post infection by Giemsa staining method; type: functional; in short: as §1
Plasmodium berghei [12] = assay: Antiplasmodial activity against Plasmodium berghei infected in Swiss Webster mouse assessed as mouse survival at 30 mg/kg, po dosed once daily for 4 consecutive days beginning 1 hr after initial infection and measured on day 5 post infection by Giemsa staining method; type: functional; in short: as §1
Plasmodium berghei [13] = assay: Antiplasmodial activity against Plasmodium berghei infected in Swiss Webster mouse assessed as mouse survival at 30 mg/kg, po dosed once daily for 4 consecutive days beginning 1 hr after initial infection and measured on day 6 post infection by Giemsa staining method; type: functional; in short: as §1
Plasmodium berghei [14] = assay: Antiplasmodial activity against Plasmodium berghei infected in Swiss Webster mouse assessed as mouse survival at 30 mg/kg, po dosed once daily for 4 consecutive days beginning 1 hr after initial infection and measured on day 7 post infection by Giemsa staining method; type: functional; in short: as §1
Plasmodium berghei [15] = assay: Antiplasmodial activity against Plasmodium berghei infected in Swiss Webster mouse assessed as mouse survival at 30 mg/kg, po dosed once daily for 4 consecutive days beginning 1 hr after initial infection and measured on day 8 post infection by Giemsa staining method; type: functional; in short: as §1
Plasmodium berghei [16] = assay: Antiplasmodial activity against Plasmodium berghei infected in Swiss Webster mouse assessed as mouse survival at 30 mg/kg, po dosed once daily for 4 consecutive days beginning 1 hr after initial infection and measured on day 9 post infection by Giemsa staining method; type: functional; in short: as §1
Plasmodium berghei [17] = assay: Antiplasmodial activity against Plasmodium berghei infected in Swiss Webster mouse assessed as mouse survival at 30 mg/kg, po dosed once daily for 4 consecutive days beginning 1 hr after initial infection and measured on day 10 post infection by Giemsa staining method; type: functional
In short: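 Female Swiss Webster mice (about 20 g) infected ip with 6 × 10^6 P. berghei-infected erythrocytes. Oral gavage once daily for 4 days, starting 1 h after infection. Vehicle PEG300/propylene glycol/water (55/25/20 by weight). Giemsa-smear parasitemia counted daily from day 4. Mice euthanised above 50% parasitemia. Survival followed to day 21, 5 mice per dose, chloroquine 30 mg/kg as reference.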

Plasmodium berghei [18] = assay: Antiplasmodial activity against Plasmodium berghei infected in Swiss Webster mouse assessed as mouse survival at 30 mg/kg, po dosed once daily for 4 consecutive days beginning 1 hr after initial infection and measured on day 11 post infection by Giemsa staining method; type: functional; in short: as §1

| SMILES | IC50 (Plasmodium falciparum [2]) | IC50 (Plasmodium falciparum [3]) | other results |
| --- | --- | --- | --- |
| CCOC(=O)c1ccc(Oc2ccc3c(c2)B(O)OC3)cc1 |  |  | inhibition at 5 µM (Plasmodium falciparum [1]): 0% |
| CCOC(=O)c1ccc(Oc2ccc3c(c2)B(O)OC3)nc1 |  |  | inhibition at 5 µM (Plasmodium falciparum [1]): 0% |
| COC(=O)c1ccc(Oc2ccc3c(c2)B(O)OC3)cn1 | 23 nM | 120 nM | IC50 (Jurkat): > 100000 nM |
| COC(=O)c1cnc(Oc2ccc3c(c2)B(O)OC3)nc1 |  |  | inhibition at 5 µM (Plasmodium falciparum [1]): 80% |
| COC(=O)c1ccc(Oc2ccc3c(c2)B(O)OC3)nn1 | 82 nM | 100 nM |  |
| OB1OCc2ccc(Oc3cnccn3)cc21 | 9380 nM | > 5000 nM |  |
| N#Cc1cnc(Oc2ccc3c(c2)B(O)OC3)cn1 | 470 nM | 3250 nM |  |
| OCc1cnc(Oc2ccc3c(c2)B(O)OC3)cn1 | 440 nM | 2240 nM |  |
| NCc1cnc(Oc2ccc3c(c2)B(O)OC3)cn1 | 110 nM | 470 nM |  |
| CN(C)Cc1cnc(Oc2ccc3c(c2)B(O)OC3)cn1 | > 10000 nM | > 5000 nM |  |
| CNC(=O)c1cnc(Oc2ccc3c(c2)B(O)OC3)cn1 | 240 nM | 320 nM |  |
| CCNC(=O)c1cnc(Oc2ccc3c(c2)B(O)OC3)cn1 | 120 nM | 870 nM | IC50 (Jurkat): 79900 nM |
| CN(C)C(=O)c1cnc(Oc2ccc3c(c2)B(O)OC3)cn1 | 150 nM | 960 nM | IC50 (Jurkat): > 100000 nM |
| O=C(NCCO)c1cnc(Oc2ccc3c(c2)B(O)OC3)cn1 | > 10000 nM | 5900 nM |  |
| CN(C)CCNC(=O)c1cnc(Oc2ccc3c(c2)B(O)OC3)cn1 | 6660 nM | > 5000 nM |  |
| CC(C)S(=O)(=O)NC(=O)c1cnc(Oc2ccc3c(c2)B(O)OC3)cn1 | 190 nM | 130 nM |  |
| O/N=C/c1cnc(Oc2ccc3c(c2)B(O)OC3)cn1 | 1770 nM | 3000 nM |  |

| SMILES | IC50 (Plasmodium falciparum [2]) | IC50 (Plasmodium falciparum [3]) | other results |
| --- | --- | --- | --- |
| N/C(=N\O)c1cnc(Oc2ccc3c(c2)B(O)OC3)cn1 | > 10000 nM | > 5000 nM |  |
| CC1(C)COC(c2cnc(Oc3ccc4c(c3)B(O)OC4)cn2)=N1 | 800 nM | 1460 nM |  |
| Cc1nnc(-c2cnc(Oc3ccc4c(c3)B(O)OC4)cn2)o1 | > 10000 nM | > 5000 nM |  |
| OB1OCc2ccc(Oc3cnc(-c4nnn[nH]4)cn3)cc21 | > 10000 nM | > 5000 nM |  |
| CCOC(=O)c1cnc(Oc2ccc3c(c2)B(O)OC3)cn1 | 0.5 nM | 4.4 nM | IC50 (Jurkat): 16800 nM |
| CC(C)OC(=O)c1cnc(Oc2ccc3c(c2)B(O)OC3)cn1 | 1.2 nM | 1.4 nM | IC50 (Jurkat): > 100000 nM |
| CC(C)COC(=O)c1cnc(Oc2ccc3c(c2)B(O)OC3)cn1 | 0.5 nM | 2.5 nM | IC50 (Jurkat): 17600 nM |
| CCCCOC(=O)c1cnc(Oc2ccc3c(c2)B(O)OC3)cn1 | 0.2 nM | 0.7 nM | IC50 (Jurkat): > 100000 nM |
| CC(C)(C)OC(=O)c1cnc(Oc2ccc3c(c2)B(O)OC3)cn1 | 19 nM | 22 nM | IC50 (Jurkat): > 100000 nM |
| CC(C)CCOC(=O)c1cnc(Oc2ccc3c(c2)B(O)OC3)cn1 | 0.4 nM | 2 nM |  |
| O=C(OC1CCCCC1)c1cnc(Oc2ccc3c(c2)B(O)OC3)cn1 | 0.7 nM | 2.9 nM | IC50 (Jurkat): 52400 nM |
| CC(C)(C)COC(=O)c1cnc(Oc2ccc3c(c2)B(O)OC3)cn1 | 6.6 nM | 8.9 nM |  |
| CC(C)(N)COC(=O)c1cnc(Oc2ccc3c(c2)B(O)OC3)cn1 | 190 nM | 250 nM |  |
| C[C@@H]1CC[C@H]2[C@@H](C)C(=O)O[C@@H]3O[C@@]4(C)CC[C@@H]1[C@]32OO4 [ARTEMISININ] | 6 nM |  |  |
| O=C1C(O)=C([C@H]2CC[C@H](c3ccc(Cl)cc3)CC2)C(=O)c2ccccc21 [ATOVAQUONE] |  | 1 nM |  |
| CCN(CC)CCCC(C)Nc1ccnc2cc(Cl)ccc12 (stereo not drawn) [CHLOROQUINE] |  |  | survival at 30 mg/kg (Plasmodium berghei [4]): 100%; survival at 30 mg/kg (Plasmodium berghei [5]): 100%; survival at 30 mg/kg (Plasmodium berghei [6]): 100%; survival at 30 mg/kg (Plasmodium berghei [7]): 100%; survival at 30 mg/kg (Plasmodium berghei [8]): 100%; survival at 30 mg/kg (Plasmodium berghei [9]): 20%; survival at 30 mg/kg (Plasmodium berghei [10]): 100%; survival at 30 mg/kg (Plasmodium berghei [11]): 100%; survival at 30 mg/kg (Plasmodium berghei [12]): 100%; survival at 30 mg/kg (Plasmodium berghei [13]): 100%; survival at 30 mg/kg (Plasmodium berghei [14]): 100%; survival at 30 mg/kg (Plasmodium berghei [15]): 100%; survival at 30 mg/kg (Plasmodium berghei [16]): 100%; survival at 30 mg/kg (Plasmodium berghei [17]): 100%; survival at 30 mg/kg (Plasmodium berghei [18]): 100% |
